Measurements taken from publication PMC6606825 (Journal of Ginseng Research, 2018).

Assay: Pharmacokinetics of CK and its metabolite 20
Type: in vivo, healthy Chinese volunteers
Settings: mean (SD)
Summary of the method: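 Healthy adults given one oral tablet dose fasting (overnight, or 10 h in a crossover food-effect arm); 30 subjects from the 100/200/400 mg groups were pooled with 24 from 200 mg fasting periods. Plasma was stored at −70°C, extracted with MTBE plus internal standards and assayed by LC-MS/MS. Cmax was observed and AUClast calculated by linear trapezoid, each divided by dose. The metabolite/parent ratio was also calculated. Genotyping used Sequenom MassARRAY, and log-transformed values were compared by one-way ANOVA.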

[1] = ABCG2 rs3114018 AA (first line)
[2] = ABCG2 rs3114018 AA (third line)

## CC(C)=CCC[C@](C)(O)[C@H]1CC[C@]2(C)[C@@H]1[C@H](O)C[C@@H]1[C@@]3(C)CC[C@H](O)C(C)(C)[C@@H]3CC[C@]12C [20(S)-PPD, 20(S)-protopanaxadiol]
ABCG2 rs2725248 CC
  Ratio 20(S)-PPD/CK Cmax/D: 0.74 (0.83) %
[1]
  20(S)-PPD AUClast/D: 0.91 (0.71)
  20(S)-PPD Cmax/D: 0.03 (0.02)
  Ratio 20(S)-PPD/CK AUClast/D: 4.78 (4.26) %
  Ratio 20(S)-PPD/CK Cmax/D: 0.96 (0.87) %
[2]
  20(S)-PPD AUClast/D: 0.88 (0.92)
  20(S)-PPD Cmax/D: 0.03 (0.03)
  Ratio 20(S)-PPD/CK AUClast/D: 5.73 (8.96) %
  Ratio 20(S)-PPD/CK Cmax/D: 1.25 (1.73) %
ABCG2 rs3114018 CA
  20(S)-PPD AUClast/D: 0.80 (0.73)
  20(S)-PPD Cmax/D: 0.03 (0.03)
  Ratio 20(S)-PPD/CK AUClast/D: 3.46 (4.62) %
  Ratio 20(S)-PPD/CK Cmax/D: 1.17 (1.94) %
ABCG2 rs6857600 CC
  20(S)-PPD AUClast/D: 0.89 (0.83)
  20(S)-PPD Cmax/D: 0.03 (0.03)
  Ratio 20(S)-PPD/CK AUClast/D: 4.61 (6.81) %
  Ratio 20(S)-PPD/CK Cmax/D: 1.26 (1.91) %
ABCG2 rs6857600 TC
  20(S)-PPD AUClast/D: 0.65 (0.64)
  20(S)-PPD Cmax/D: 0.02 (0.02)
  Ratio 20(S)-PPD/CK AUClast/D: 2.91 (3.24) %
  Ratio 20(S)-PPD/CK Cmax/D: 0.75 (0.80) %
ABCG2 rs6857600 TT
  20(S)-PPD AUClast/D: 0.48 (0.53)
  20(S)-PPD Cmax/D: 0.02 (0.02)
  Ratio 20(S)-PPD/CK AUClast/D: 4.27 (5.76) %
  Ratio 20(S)-PPD/CK Cmax/D: 0.95 (1.30) %
ABCG2 rs12505410 GG
  20(S)-PPD AUClast/D: 0.92 (0.62)
  20(S)-PPD Cmax/D: 0.03 (0.02)
  Ratio 20(S)-PPD/CK AUClast/D: 3.61 (2.83) %
  Ratio 20(S)-PPD/CK Cmax/D: 0.90 (0.55) %
ABCG2 rs12505410 GT
  20(S)-PPD AUClast/D: 1.00 (0.74)
  Ratio 20(S)-PPD/CK AUClast/D: 4.63 (5.21) %
  Ratio 20(S)-PPD/CK Cmax/D: 1.36 (2.02) %
ABCG2 rs12505410 TT
  20(S)-PPD AUClast/D: 0.63 (0.82)
  20(S)-PPD Cmax/D: 0.02 (0.03)
  Ratio 20(S)-PPD/CK AUClast/D: 4.03 (7.68) %
  Ratio 20(S)-PPD/CK Cmax/D: 0.97 (1.54) %
ABCG2 rs17731799 GG
  20(S)-PPD AUClast/D: 0.91 (0.71)
  20(S)-PPD Cmax/D: 0.03 (0.02)
  Ratio 20(S)-PPD/CK AUClast/D: 4.78 (4.26) %
  Ratio 20(S)-PPD/CK Cmax/D: 0.96 (0.87) %
ABCG2 rs17731799 GT
  20(S)-PPD AUClast/D: 0.82 (0.77)
  20(S)-PPD Cmax/D: 0.03 (0.03)
  Ratio 20(S)-PPD/CK AUClast/D: 3.65 (5.14) %
  Ratio 20(S)-PPD/CK Cmax/D: 1.28 (2.16) %
ABCG2 rs17731799 TT
  20(S)-PPD AUClast/D: 0.80 (0.85)
  20(S)-PPD Cmax/D: 0.03 (0.03)
  Ratio 20(S)-PPD/CK AUClast/D: 4.76 (7.86) %
  Ratio 20(S)-PPD/CK Cmax/D: 1.08 (1.53) %
CFTR rs213950 AG
  20(S)-PPD AUClast/D: 0.91 (0.99)
  20(S)-PPD Cmax/D: 0.03 (0.04)
  Ratio 20(S)-PPD/CK AUClast/D: 4.96 (7.34) %
  Ratio 20(S)-PPD/CK Cmax/D: 1.45 (2.26) %
CFTR rs213950 GG
  20(S)-PPD AUClast/D: 0.64 (0.54)
  20(S)-PPD Cmax/D: 0.02 (0.02)
  Ratio 20(S)-PPD/CK AUClast/D: 2.67 (3.18) %
  Ratio 20(S)-PPD/CK Cmax/D: 0.64 (0.66) %
CFTR rs213968 CC
  20(S)-PPD AUClast/D: 0.64 (0.55)
  20(S)-PPD Cmax/D: 0.02 (0.02)
  Ratio 20(S)-PPD/CK AUClast/D: 2.81 (3.33) %
  Ratio 20(S)-PPD/CK Cmax/D: 0.65 (0.69) %
CFTR rs213968 CT
  20(S)-PPD AUClast/D: 0.90 (0.98)
  20(S)-PPD Cmax/D: 0.03 (0.04)
  Ratio 20(S)-PPD/CK AUClast/D: 4.70 (7.26) %
  Ratio 20(S)-PPD/CK Cmax/D: 1.40 (2.23) %
CFTR rs213968 TT
  20(S)-PPD AUClast/D: 0.97 (0.49)
  20(S)-PPD Cmax/D: 0.04 (0.02)
  Ratio 20(S)-PPD/CK AUClast/D: 5.87 (7.37) %
  Ratio 20(S)-PPD/CK Cmax/D: 1.40 (1.51) %
CFTR rs213976 GG
  20(S)-PPD AUClast/D: 1.12 (0.43)
  20(S)-PPD Cmax/D: 0.04 (0.02)
  Ratio 20(S)-PPD/CK AUClast/D: 7.39 (8.42) %
  Ratio 20(S)-PPD/CK Cmax/D: 1.68 (1.73) %
CFTR rs213976 GT
  20(S)-PPD AUClast/D: 0.83 (0.78)
  20(S)-PPD Cmax/D: 0.03 (0.03)
  Ratio 20(S)-PPD/CK AUClast/D: 4.01 (4.96) %
  Ratio 20(S)-PPD/CK Cmax/D: 1.32 (2.08) %
CFTR rs213976 TT
  20(S)-PPD AUClast/D: 0.74 (0.87)
  20(S)-PPD Cmax/D: 0.02 (0.03)
  Ratio 20(S)-PPD/CK AUClast/D: 3.63 (6.72) %
  Ratio 20(S)-PPD/CK Cmax/D: 0.81 (1.29) %
CFTR rs1042077 GG
  20(S)-PPD AUClast/D: 0.97 (0.49)
  20(S)-PPD Cmax/D: 0.04 (0.02)
  Ratio 20(S)-PPD/CK AUClast/D: 5.87 (7.37) %
  Ratio 20(S)-PPD/CK Cmax/D: 1.40 (1.51) %
CFTR rs1042077 GT
  20(S)-PPD AUClast/D: 0.92 (0.99)
  20(S)-PPD Cmax/D: 0.03 (0.04)
  Ratio 20(S)-PPD/CK AUClast/D: 4.85 (7.37) %
  Ratio 20(S)-PPD/CK Cmax/D: 1.44 (2.26) %
CFTR rs1042077 TT
  20(S)-PPD AUClast/D: 0.68 (0.55)
  20(S)-PPD Cmax/D: 0.02 (0.02)
  Ratio 20(S)-PPD/CK AUClast/D: 2.95 (3.37) %
  Ratio 20(S)-PPD/CK Cmax/D: 0.68 (0.70) %
CFTR rs2106155 AA
  20(S)-PPD AUClast/D: 1.09 (0.41)
  20(S)-PPD Cmax/D: 0.04 (0.02)
  Ratio 20(S)-PPD/CK AUClast/D: 7.22 (7.81) %
  Ratio 20(S)-PPD/CK Cmax/D: 1.67 (1.60) %
CFTR rs2106155 CA
  20(S)-PPD AUClast/D: 0.88 (0.82)
  20(S)-PPD Cmax/D: 0.04 (0.03)
  Ratio 20(S)-PPD/CK AUClast/D: 4.03 (5.36) %
  Ratio 20(S)-PPD/CK Cmax/D: 1.39 (2.26) %
